Active and inactive are the calls of the source. The calls are words filed in the database; no cut-off is given here.
How the values were obtained:
Mus musculus [1] = test: Anticonvulsant activity in albino Carworth Farms No.1 mouse assessed as protection against maximal electroshock-induced seizure at 30 mg/kg, ip after 0.5 hrs; assay type: functional, organism-based; parameters: dose 30 mg/kg
How it was run: (§1)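 Mouse MES test with compound given i.p. (30, 100 or 300 mg/kg) in 0.5% methylcellulose; tested at 0.5 and 4 h. Corneal stimulus of 50 mA at 60 Hz for 0.2 s, electrodes primed with 0.5% butacaine in 0.9% NaCl. Protection is abolition of hindlimb tonic extension; scored as protected/tested.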

Mus musculus [2] = test: Anticonvulsant activity in albino Carworth Farms No.1 mouse assessed as protection against subcutaneous metrazol-induced seizure at 30 mg/kg, ip after 0.5 hrs; assay type: functional, organism-based; parameters: dose 30 mg/kg
How it was run: (§2)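 Mouse scMET test. Compound given i.p. (30, 100 or 300 mg/kg) in 0.5% methylcellulose. Pentylenetetrazole 85 mg/kg (CD97) given s.c. at 0.5 or 4 h, then mice observed for 30 min. Protection is absence of clonic spasms; scored as protected/tested.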

Mus musculus [3] = test: Anticonvulsant activity in albino Carworth Farms No.1 mouse assessed as protection against electric-current for 3 secs-induced seizure at 100 mg/kg, ip after 1 hr by 6Hz minimal clonic seizure test; assay type: functional, organism-based; parameters: dose 100 mg/kg
How it was run: (§3)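 6 Hz psychomotor seizure test in mice. Compound given i.p. as a suspension in 0.5% methylcellulose. Corneal stimulation at 32 mA, 0.2-ms monopolar rectangular pulses at 6 Hz for 3 s, from a constant-current device. Tests run 0.25–4 h after dosing. A mouse counted as protected if it resumed normal exploratory behaviour within 10 s; scored as protected/tested.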

Mus musculus [4] = test: Neurotoxicity in albino Carworth Farms No.1 mouse assessed as motor impairment at 300 mg/kg, ip after 4 hrs by rotarod test; assay type: toxicity, organism-based; parameters: dose 300 mg/kg, route intraperitoneal; settings: in vivo
How it was run: (§4)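 Rotorod neurotoxicity in mice at 6 r.p.m. Compound given i.p. (30, 100, 300 mg/kg) in 0.5% methylcellulose; tested at 30 min and 4 h. Impairment is inability to keep equilibrium on the rod for a given time; scored as impaired/tested.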

Mus musculus [5] = test: Anticonvulsant activity in albino Carworth Farms No.1 mouse assessed as protection against maximal electroshock-induced seizure at 30 mg/kg, ip after 4 hrs; assay type: functional, organism-based; parameters: dose 30 mg/kg; how it was run: as §1
Mus musculus [6] = test: Anticonvulsant activity in albino Carworth Farms No.1 mouse assessed as protection against subcutaneous metrazol-induced seizure at 300 mg/kg, ip after 4 hrs; assay type: functional, organism-based; parameters: dose 300 mg/kg; how it was run: as §2
Mus musculus [7] = test: Anticonvulsant activity in albino Carworth Farms No.1 mouse assessed as protection against subcutaneous metrazol-induced seizure at 100 mg/kg, ip after 0.5 hrs; assay type: functional, organism-based; parameters: dose 100 mg/kg; how it was run: as §2
Mus musculus [8] = species on record: Mus musculus; test: Protective index, ratio of TD50 for albino Carworth Farms No.1 mouse to ED50 for albino Carworth Farms No.1 mouse by 6Hz minimal clonic seizure test; assay type: functional
How it was run: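 Mouse 6 Hz (32 mA) quantification, compound given i.p. at the time of peak effect. Groups of at least eight mice at varied doses.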

Mus musculus [9] = test: Anticonvulsant activity in albino Carworth Farms No.1 mouse assessed as protection against maximal electroshock-induced seizure at 300 mg/kg, ip after 0.5 hrs; assay type: functional, organism-based; parameters: dose 300 mg/kg; how it was run: as §1
Mus musculus [10] = test: Anticonvulsant activity in albino Carworth Farms No.1 mouse assessed as protection against maximal electroshock-induced seizure at 100 mg/kg, ip after 0.5 hrs; assay type: functional, organism-based; parameters: dose 100 mg/kg; how it was run: as §1
Mus musculus [11] = test: Anticonvulsant activity in albino Carworth Farms No.1 mouse assessed as protection against subcutaneous metrazol-induced seizure at 300 mg/kg, ip after 0.5 hrs; assay type: functional, organism-based; parameters: dose 300 mg/kg; how it was run: as §2
Mus musculus [12] = test: Anticonvulsant activity in albino Carworth Farms No.1 mouse assessed as protection against maximal electroshock-induced seizure at 100 mg/kg, ip after 4 hrs; assay type: functional, organism-based; parameters: dose 100 mg/kg; how it was run: as §1
Mus musculus [13] = test: Neurotoxicity in albino Carworth Farms No.1 mouse assessed as motor impairment at 100 mg/kg, ip after 0.5 hrs by rotarod test; assay type: toxicity, organism-based; parameters: dose 100 mg/kg, route intraperitoneal; settings: in vivo; how it was run: as §4
Mus musculus [14] = test: Neurotoxicity in albino Carworth Farms No.1 mouse assessed as motor impairment at 100 mg/kg, ip after 4 hrs by rotarod test; assay type: toxicity, organism-based; parameters: dose 100 mg/kg, route intraperitoneal; settings: in vivo; how it was run: as §4
Mus musculus [15] = test: Anticonvulsant activity in ip dosed albino Carworth Farms No.1 mouse assessed as time needs to show peak effect for electric-current for 3 secs-induced seizure after 0.25 hrs by 6Hz minimal clonic seizure test; assay type: functional
Mus musculus [16] = test: Anticonvulsant activity in albino Carworth Farms No.1 mouse assessed as protection against subcutaneous metrazol-induced seizure at 100 mg/kg, ip after 4 hrs; assay type: functional, organism-based; parameters: dose 100 mg/kg; how it was run: as §2
Mus musculus [17] = test: Anticonvulsant activity in albino Carworth Farms No.1 mouse assessed as protection against electric-current for 3 secs-induced seizure at 100 mg/kg, ip after 4 hrs by 6Hz minimal clonic seizure test; assay type: functional, organism-based; parameters: dose 100 mg/kg; how it was run: as §3
Mus musculus [18] = test: Neurotoxicity in albino Carworth Farms No.1 mouse assessed as motor impairment at 30 mg/kg, ip after 4 hrs by rotarod test; assay type: toxicity, organism-based; parameters: dose 30 mg/kg, route intraperitoneal; settings: in vivo; how it was run: as §4
Mus musculus [19] = test: Neurotoxicity in albino Carworth Farms No.1 mouse assessed as motor impairment at 100 mg/kg, ip after 2 hrs by rotarod test; assay type: toxicity, organism-based; parameters: dose 100 mg/kg, route intraperitoneal; settings: in vivo
How it was run: (§5)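 Rotorod neurotoxicity in mice (18–25 g) following i.p. dosing of a suspension in 0.5% methylcellulose in water, tested at intervals between 0.25 and 4 h. Impairment was scored as failure to keep equilibrium on a 6 r.p.m. rod, reported as number impaired/number tested.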

Mus musculus [20] = test: Anticonvulsant activity in albino Carworth Farms No.1 mouse assessed as protection against electric-current for 3 secs-induced seizure at 100 mg/kg, ip after 2 hrs by 6Hz minimal clonic seizure test; assay type: functional, organism-based; parameters: dose 100 mg/kg; how it was run: as §3
Mus musculus [21] = test: Neurotoxicity in albino Carworth Farms No.1 mouse assessed as motor impairment at 30 mg/kg, ip after 0.5 hrs by rotarod test; assay type: toxicity, organism-based; parameters: dose 30 mg/kg, route intraperitoneal; settings: in vivo; how it was run: as §4
Mus musculus [22] = test: Anticonvulsant activity in albino Carworth Farms No.1 mouse assessed as protection against maximal electroshock-induced seizure at 300 mg/kg, ip after 4 hrs; assay type: functional, organism-based; parameters: dose 300 mg/kg; how it was run: as §1
Mus musculus [23] = test: Neurotoxicity in albino Carworth Farms No.1 mouse assessed as motor impairment at 300 mg/kg, ip after 0.5 hrs by rotarod test; assay type: toxicity, organism-based; parameters: dose 300 mg/kg, route intraperitoneal; settings: in vivo; how it was run: as §4
Mus musculus [24] = test: Neurotoxicity in albino Carworth Farms No.1 mouse assessed as motor impairment at 100 mg/kg, ip after 0.25 hrs by rotarod test; assay type: toxicity, organism-based; parameters: dose 100 mg/kg, route intraperitoneal; settings: in vivo; how it was run: as §5
Mus musculus [25] = test: Anticonvulsant activity in albino Carworth Farms No.1 mouse assessed as protection against electric-current for 3 secs-induced seizure at 100 mg/kg, ip after 0.25 hrs by 6Hz minimal clonic seizure test; assay type: functional, organism-based; parameters: dose 100 mg/kg; how it was run: as §3
Mus musculus [26] = test: Neurotoxicity in albino Carworth Farms No.1 mouse assessed as motor impairment at 100 mg/kg, ip after 1 hr by rotarod test; assay type: toxicity, organism-based; parameters: dose 100 mg/kg, route intraperitoneal; settings: in vivo; how it was run: as §5
Mus musculus [27] = test: Anticonvulsant activity in albino Carworth Farms No.1 mouse assessed as protection against subcutaneous metrazol-induced seizure at 30 mg/kg, ip after 4 hrs; assay type: functional, organism-based; parameters: dose 30 mg/kg; how it was run: as §2
[28] = Neurotoxicity in ip dosed albino Carworth Farms No.1 mouse assessed as motor impairment after 0.5 hrs by rotarod test; assay type: toxicity, organism-based; settings: Carworth Farms No.1 (albino), in vivo
How it was run: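 Rotorod test in mice (18–25 g) dosed i.p. with compound suspended in 0.5% methylcellulose in water. Tested 30 min after dosing. Impairment was scored as inability to keep equilibrium on a 6 r.p.m. rod. TD50 came from groups of ≥8 mice at the time of peak effect, with 95% confidence intervals by probit analysis (Finney method).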

Mus musculus [29] = test: Anticonvulsant activity in ip dosed albino Carworth Farms No.1 mouse assessed as protection against electric-current for 3 secs-induced seizure after 0.25 hrs by 6Hz minimal clonic seizure test; assay type: functional; settings: albino Carworth Farms No.1, ip

Row | SMILES | Activity (Mus musculus [1]) | Activity (Mus musculus [2]) | Activity (Mus musculus [4]) | Activity (Mus musculus [5]) | Activity (Mus musculus [6]) | Activity (Mus musculus [7]) | Activity (Mus musculus [9]) | Activity (Mus musculus [10]) | Activity (Mus musculus [11]) | Activity (Mus musculus [12]) | Activity (Mus musculus [13]) | Activity (Mus musculus [14]) | Time (Mus musculus [15]) [h] | Activity (Mus musculus [16]) | Activity (Mus musculus [17]) | Activity (Mus musculus [18]) | Activity (Mus musculus [19]) | Activity (Mus musculus [20]) | Activity (Mus musculus [21]) | Activity (Mus musculus [22]) | other results
1 | O=C1NC(=O)[C@@H](c2ccccc2)N2CCC[C@@H]12 | inactive | inactive | Non-toxic | inactive | inactive | inactive | inactive | inactive | inactive | inactive | Non-toxic | Non-toxic | 0.25 | inactive | inactive | Non-toxic | Non-toxic | inactive | Non-toxic | inactive | Activity (Mus musculus [3]): inactive; Ratio TD50/ED50 (Mus musculus [8]): 12.2; Activity (Mus musculus [23]): Non-toxic; Activity (Mus musculus [24]): Non-toxic; Activity (Mus musculus [25]): inactive; Activity (Mus musculus [26]): Non-toxic; Activity (Mus musculus [27]): inactive
2 | CCOC(=O)CN1C(=O)[C@H](c2ccccc2)N2CCC[C@H]2C1=O | inactive | inactive | Non-toxic | inactive | inactive | inactive | Active | Active | inactive | inactive | Non-toxic | Non-toxic | 0.25 | inactive | inactive | Non-toxic | Non-toxic | inactive | Non-toxic | Active | TD50 at 0.5 h [28]: 178 mg/kg; ED50 (Mus musculus [29]): 55.6 mg/kg; Activity (Mus musculus [23]): Toxic; Activity (Mus musculus [24]): Non-toxic; Activity (Mus musculus [25]): Active; Activity (Mus musculus [26]): Non-toxic; Activity (Mus musculus [27]): inactive

Reference: ChEMBL document CHEMBL1909525, “Synthesis and anticonvulsant activity of novel 2,6-diketopiperazine derivatives. Part 1: perhydropyrrole[1,2-a]pyrazines” (Eur J Med Chem, 2011)
